Data reported in article PMC2882558 (Biopolymers, 2010).
Where two headings read alike, the source gives them in different places. Square brackets hold non-standard residues; d marks the D form. Ends that are not written are not given here. Peptide text beside a SMILES is read from it. Nle = CCCC[C@H](N)C(=O)O

Experiments:
[1] = test system: 20S proteasome activated with 0.005% SDS, ChT-L activity; test: ChT-L peptidase activity of SDS-activated 20S proteasome; type: biochemical, human; settings: 100% = DMSO solvent control
[2] = Solubility in NMR phosphate buffer; type: physicochemical; settings: KH2PO4/Na2HPO4 buffer, pH 6.8 (NMR samples)
20S proteasome = test: Peptidase activities of 20S proteasome; type: biochemical, human; settings: single peptides; not shown
How it was run: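 Human erythrocyte 20S CP, latent or 0.005% SDS-activated, 3 nM final; 50 mM Tris/HCl pH 8.0, DMSO ≤3% final. Test peptide preincubated 10 min at room temperature, then substrate added at 50 or 100 μM final: Suc-LLVY-MCA (ChT-L), Boc-LRR-MCA (T-L), Z-LLE-βNA (PGPH). Emission 460 nm every 2 min, ≤60 min, 37°C; nmol product/mg CP/s; ≥3 repeats across proteasome batches.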

[3] = test system: 20S proteasome (CP) with PA28αβ activator; type: biochemical, human
How it was run: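 Human erythrocyte 20S CP (3 nM final) in 50 mM Tris/HCl pH 8.0 was pretreated with DMSO (≤3% final) or peptide, then mixed with purified human PA28αβ at set molar ratios. After 5 min preincubation, SucLLVY-MCA (50 or 100 μM final) was added. AMC fluorescence at 460 nm was read every 2 min for up to 60 min at 37°C. Activity was expressed as nmol AMC/mg CP/s, with ≥3 repeats using different proteasome batches.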

With CCCC[C@H](NC(=O)CNC(=O)[C@H](CCCCN)NC(=O)[C@@H](NC(=O)[C@H](CCC(=O)O)NC(=O)CNC(=O)[C@H](CCCNC(=N)N)NC(=O)[C@@H]1CCCN1C(=O)[C@H](CCCCN)NC(=O)[C@@H](N)CCCCN)[C@@H](C)O)C(=O)N[C@H](C(=O)N[C@@H](Cc1ccc(O)cc1)C(N)=O)[C@@H](C)CC [KKP] (H-KKPRGETKG[Nle]IY-NH2) the “% of Ch-L activity, SDS-activated proteasome” value (shortened to “% of Ch-L activity”) ([1]; 1 mM peptide) was 107%, the “% of Ch-L activity” value ([1]; 2 mM peptide) was 115% and the “% of Ch-L activity” value ([1]; 5 mM peptide) was 108%. For the same compound, the “% of Ch-L activity” value ([1]; 10 mM peptide) was 106%.
For N=C(N)NCCC[C@H](NC(=O)CN)C(=O)N[C@@H](CCCCN)C(=O)N[C@@H](CCCCN)C(=O)N[C@@H](CCCNC(=N)N)C(=O)N[C@@H](CCCNC(=N)N)C(=O)N[C@@H](CCC(N)=O)C(=O)N[C@@H](CCCNC(=N)N)C(=O)N[C@@H](CCCNC(=N)N)C(=O)N[C@@H](CCCNC(=N)N)C(=O)N1CCC[C@H]1C(=O)N[C@@H](CO)C(N)=O [Tat1], the Solubility in buffer [2] was “not fully soluble”.
In the case of IPKIEDGNDFGV, the “Effect on any of the peptidase activities of 20S proteasome” value (20S proteasome) is reported as “did not substantially affect”.
In the case of IPRIEDGNNFGV, the “Effect on any of the peptidase activities of 20S proteasome” value (20S proteasome) is reported as “did not substantially affect”.
In the case of “PA28αβ: purified human PA28αβ proteasome activator (BioMol Inc.)”, the “Activation of CP by PA28αβ (fold)” value ([3]; CP:PA28αβ molar ratio 1:1) is reported as “approximately 2,5 x”, the “Activation of CP by PA28αβ (fold)” value ([3]; CP:PA28αβ molar ratio 1:2) is reported as about 5 x and the “Activation of CP by PA28αβ (fold)” value ([3]; CP:PA28αβ molar ratio 1:4) is reported as about 8 x.
For RKKRRQRRQDPI-NH2 [Tat2], the Solubility in buffer [2] was “not fully soluble”.
